Experimental data: ChEMBL document CHEMBL3817737, “Structure-Based Identification of Novel Ligands Targeting Multiple Sites within a Chemokine-G-Protein-Coupled-Receptor Interface” (J Med Chem, 2016)

How the values were obtained:
[1] = molecular target: T1, Stromal cell-derived factor 1 (Homo sapiens, UniProt P48061); experiment: Binding affinity to His6-SUMO fusion tagged wild type human [U-15N]CXCL12 expressed in Escherichia coli assessed as induction of chemical shift perturbations to residues at I4/I6 binding site by 2D 1H-15N HMQC NMR spectroscopy
T1 sequence (P48061 whole entry, the tested form may be a part): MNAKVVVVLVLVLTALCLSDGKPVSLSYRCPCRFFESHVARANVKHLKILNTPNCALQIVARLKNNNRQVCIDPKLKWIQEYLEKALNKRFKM
In short: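 [U-15N]-CXCL12 WT was made as a His6SUMO fusion in E. coli (Terrific Broth, 1 mM IPTG) and taken from inclusion bodies by Ni-NTA. Combined CSP = ((5ΔδH)2+(ΔδN)2)0.5. Kd came from single-site quadratic fits of the most-perturbed residues, fitted individually and averaged (±SD).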

[2] = molecular target: T1, Stromal cell-derived factor 1; experiment: Binding affinity to His6-SUMO fusion tagged wild type human [U-15N]CXCL12 expressed in Escherichia coli by 2D 1H-15N HMQC NMR spectroscopy
[3] = molecular target: Stromal cell-derived factor 1 (Homo sapiens, UniProt P48061, A65C/L36C)
Sequence of Stromal cell-derived factor 1 (Homo sapiens, UniProt P48061, A65C/L36C) (P48061 22-93 L57C/A86C limits assumed): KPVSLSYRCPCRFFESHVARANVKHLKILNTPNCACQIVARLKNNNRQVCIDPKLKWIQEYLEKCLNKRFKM

Activity [1] [%]	Kd ([2]; read-out: Kd) [µM]	Kd [2]	Kd [3] [µM]	Structure (SMILES)
12.5	–	–	–	O=C(O)CC1c2ccccc2CCN1C(=O)Nc1cccc(F)c1 (stereo unspecified)
16.7	1700	–	–	C[C@H](NC(=O)CCn1ccc2c(Cl)cccc21)C(=O)O
–	–	Dose-dependent effect	74	CC(C)O.CCCOc1ccc(C(Nc2ccc(F)cc2)P(=O)(O)O)cc1 (stereo unspecified)
12.5	–	–	–	Cc1ccc(NS(=O)(=O)c2ccc(OCC(=O)O)c(C)c2)cc1C
